In ChEMBL document CHEMBL4613227, “Synthesis and evaluation of the HIF-1α inhibitory activity of 3(5)-substituted-4-(quinolin-4-yl)- and 4-(2-phenylpyridin-4-yl)pyrazoles as inhibitors of ALK5” (Bioorg Med Chem Lett, 2020):
Activity calls are given as the source filed them. The rule behind the calls is not given here.

Experiments:
[1] = target: Mitogen-activated protein kinase 14 (Homo sapiens, UniProt Q16539); assay: Inhibition of recombinant human p38alpha expressed in Escherichia coli assessed as residual activity at 10 uM (reference value: 100 +/- 0.1%)
Sequence of Mitogen-activated protein kinase 14 (Q16539 whole entry, the tested form may be a part): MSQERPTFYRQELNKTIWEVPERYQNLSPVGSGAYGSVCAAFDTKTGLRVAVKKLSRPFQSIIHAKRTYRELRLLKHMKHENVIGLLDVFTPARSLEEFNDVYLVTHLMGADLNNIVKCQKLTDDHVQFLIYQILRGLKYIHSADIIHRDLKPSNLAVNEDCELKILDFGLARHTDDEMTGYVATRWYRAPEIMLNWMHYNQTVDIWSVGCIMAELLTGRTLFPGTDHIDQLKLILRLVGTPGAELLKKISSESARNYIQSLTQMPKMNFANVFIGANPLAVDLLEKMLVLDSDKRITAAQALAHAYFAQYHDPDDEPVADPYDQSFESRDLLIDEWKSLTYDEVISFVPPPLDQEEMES
Summary of the method: (§1)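 Single-point kinase screen at 10 μM, in duplicate; ALK5 as human GST-fusion from baculovirus/Sf9, p38α as untagged human protein from E. coli; residual activity relative to DMSO vehicle, mean ± SD of two independent experiments.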

[2] = target: T1, TGF-beta receptor type-1 (Homo sapiens) (UniProt P36897); assay: Inhibition of recombinant GST-tagged human ALK5 expressed in baculovirus infected Sf9 insect cells assessed as residual activity at 10 uM; summary of the method: as §1
T1 sequence (whole entry): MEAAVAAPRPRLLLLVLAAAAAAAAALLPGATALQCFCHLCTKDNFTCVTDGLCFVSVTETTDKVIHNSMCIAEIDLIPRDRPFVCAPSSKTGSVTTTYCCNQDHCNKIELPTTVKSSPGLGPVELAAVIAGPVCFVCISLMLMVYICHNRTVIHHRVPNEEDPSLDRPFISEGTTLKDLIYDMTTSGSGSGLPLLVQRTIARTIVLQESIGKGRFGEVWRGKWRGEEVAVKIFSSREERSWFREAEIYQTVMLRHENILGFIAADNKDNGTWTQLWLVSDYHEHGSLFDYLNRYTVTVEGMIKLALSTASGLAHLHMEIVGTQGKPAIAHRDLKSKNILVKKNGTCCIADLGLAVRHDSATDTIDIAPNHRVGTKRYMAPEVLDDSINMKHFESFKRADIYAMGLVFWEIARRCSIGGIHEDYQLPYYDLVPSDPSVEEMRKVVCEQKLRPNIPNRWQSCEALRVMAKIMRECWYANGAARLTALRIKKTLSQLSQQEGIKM

[3] = target: Hypoxia-inducible factor 1-alpha (Homo sapiens) (UniProt Q16665); assay: Inhibition of HIF1-alpha (unknown origin)
Sequence of Hypoxia-inducible factor 1-alpha (Homo sapiens) (Q16665 whole entry, looked up): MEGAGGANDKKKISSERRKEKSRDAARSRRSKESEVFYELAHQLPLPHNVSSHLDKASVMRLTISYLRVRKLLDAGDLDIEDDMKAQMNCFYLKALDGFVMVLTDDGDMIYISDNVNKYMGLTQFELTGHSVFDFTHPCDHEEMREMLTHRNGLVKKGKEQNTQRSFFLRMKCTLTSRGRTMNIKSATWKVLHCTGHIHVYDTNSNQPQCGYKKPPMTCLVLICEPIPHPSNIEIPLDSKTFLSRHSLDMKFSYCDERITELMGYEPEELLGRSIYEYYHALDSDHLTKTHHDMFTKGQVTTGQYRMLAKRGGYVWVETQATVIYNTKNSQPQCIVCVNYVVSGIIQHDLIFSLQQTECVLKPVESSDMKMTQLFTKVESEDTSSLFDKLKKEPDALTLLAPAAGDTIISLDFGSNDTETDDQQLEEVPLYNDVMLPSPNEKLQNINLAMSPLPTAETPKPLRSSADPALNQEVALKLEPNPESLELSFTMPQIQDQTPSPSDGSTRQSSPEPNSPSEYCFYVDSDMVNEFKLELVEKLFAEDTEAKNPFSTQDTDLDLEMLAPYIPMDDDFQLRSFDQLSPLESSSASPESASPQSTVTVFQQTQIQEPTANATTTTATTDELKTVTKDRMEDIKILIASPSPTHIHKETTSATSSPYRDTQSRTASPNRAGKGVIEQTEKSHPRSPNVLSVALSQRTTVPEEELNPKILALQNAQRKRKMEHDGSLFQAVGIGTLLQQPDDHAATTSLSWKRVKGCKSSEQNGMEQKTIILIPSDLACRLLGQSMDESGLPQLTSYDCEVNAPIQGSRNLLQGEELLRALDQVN

HCT-116 [4] = assay: Cytotoxicity against human HCT116 cells up to 50 uM after 24 hrs by MTT assay; assay type: cell-based; conditions: hct-116, 24 h
Summary of the method: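 Cell viability of HCT116 by MTT after 24 h exposure to graded concentrations up to 50 μM.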

HCT-116 [5] = assay: Inhibition of TNFalpha-induced HIF1alpha expression in human HCT116 cells at 10 to 50 uM by Western blot analysis; assay type: functional, cell-based
Summary of the method: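 HCT116 exposed to TNF 10 ng/mL for 24 h with graded concentrations; total protein blotted for HIF-1α, Topo-I reprobe as loading control.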

HCT-116 [6] = assay: Inhibition of HIF1alpha accumulation in hypoxia-induced human HCT116 cells at 50 uM preincubated for 30 mins in presence of proteasome inhibitor MG-132 followed by compound addition and measured after 12 hrs under hypoxic condition by Western blot analysis; assay type: functional, cell-based
Summary of the method: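 HCT116 pretreated with MG-132 (10 μM) 30 min, then compound (50 μM) under 1% O₂ for 12 h; nuclear HIF-1α by Western blot, Topo-I loading control.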

HCT-116 [7] = assay: Induction of apoptosis in human HCT116 cells assessed as viable cells at 50 uM after 12 hrs by Annexin-V/PI-staining based flow cytometric analysis (reference value: 95.3%); assay type: functional; conditions: HCT-116, 12 h, read-out: Activity
HCT-116 [8] = assay: Induction of apoptosis in human HCT116 cells assessed as late apoptotic cells at 50 uM after 12 hrs by Annexin-V/PI-staining based flow cytometric analysis (reference value: 0.2%); assay type: functional
HCT-116 [9] = assay: Induction of apoptosis in human HCT116 cells assessed as necrotic cells at 50 uM after 12 hrs by Annexin-V/PI-staining based flow cytometric analysis (reference value: 3.5%); assay type: functional
HCT-116 [10] = assay: Induction of apoptosis in human HCT116 cells assessed as viable cells at 50 uM preincubated for 12 hrs followed by TNF stimulation and measured after 24 hrs by Annexin-V/PI-staining based flow cytometric analysis (reference value: 92.4%); assay type: functional; conditions: read-out: Activity
HCT-116 [11] = assay: Induction of apoptosis in human HCT116 cells assessed as early apoptotic cells at 50 uM preincubated for 12 hrs followed by TNF stimulation and measured after 24 hrs by Annexin-V/PI-staining based flow cytometric analysis (reference value: 2.8%); assay type: functional
HCT-116 [12] = assay: Induction of apoptosis in human HCT116 cells assessed as effect on cleaved caspase 8 expression at 50 uM after 12 hrs by Western blot analysis; assay type: functional, cell-based
HCT-116 [13] = assay: Induction of apoptosis in human HCT116 cells assessed as effect on cleaved caspase 3 expression at 50 uM after 12 hrs by Western blot analysis; assay type: functional, cell-based
HCT-116 [14] = assay: Induction of apoptosis in human HCT116 cells assessed as effect on cleaved caspase 8 expression at 50 uM preincubated for 12 hrs followed by TNF-stimulation and measured after 24 hrs by Western blot analysis; assay type: functional, cell-based
Summary of the method: (§2)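 HCT116 pretreated 12 h with 50 μM, then TNF (10 ng/mL) 24 h; whole cell extracts blotted for cleaved caspase-8, cleaved caspase-3, cleaved PARP, tubulin.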

HCT-116 [15] = assay: Induction of apoptosis in human HCT116 cells assessed as effect on cleaved caspase-3 expression at 50 uM preincubated for 12 hrs followed by TNF-stimulation and measured after 24 hrs by Western blot analysis; assay type: functional, cell-based; summary of the method: as §2
HCT-116 [16] = assay: Induction of apoptosis in human HCT116 cells assessed as PARP cleavage at 50 uM after 12 hrs by Western blot analysis; assay type: functional, cell-based
HCT-116 [17] = assay: Down regulation of TNF-induced ICAM-1 protein expression in human HCT116 cells at 50 uM pretreated for 12 hrs followed by TNF stimulation and measured after 24 hrs by Western blot analysis; assay type: functional, cell-based
Summary of the method: (§3)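 HCT116 pretreated 12 h with 50 μM, then TNF (10 ng/mL) 24 h; whole cell extracts immunoblotted for ICAM-1, MMP-9, VEGF with tubulin as loading reference.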

HCT-116 [18] = assay: Down regulation of TNF-induced MMP9 protein expression in human HCT116 cells at 50 uM pretreated for 12 hrs followed by TNF stimulation and measured after 24 hrs by Western blot analysis; assay type: functional, cell-based; summary of the method: as §3
HCT-116 [19] = assay: Down regulation of TNF-induced VEGF protein expression in human HCT116 cells at 50 uM pretreated for 12 hrs followed by TNF stimulation and measured after 24 hrs by Western blot analysis; assay type: functional, cell-based; summary of the method: as §3
HCT-116 [20] = assay: Down regulation of TNF-induced ICAM-1 mRNA expression in human HCT116 cells at 50 uM pretreated for 12 hrs followed by TNF stimulation and measured after 12 hrs by Western blot analysis; assay type: functional, cell-based; conditions: in the assay text read “RT-PCR analysis” for “Western blot analysis”
Summary of the method: (§4)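 HCT116 preincubated 12 h with graded concentrations, then TNF 10 ng/mL for a further 12 h; ICAM-1, VEGF, MMP-9 transcripts measured by RT-PCR, GAPDH for equal RNA loading.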

HCT-116 [21] = assay: Down regulation of TNF-induced MMP9 mRNA expression in human HCT116 cells at 50 uM pretreated for 12 hrs followed by TNF stimulation and measured after 12 hrs by Western blot analysis; assay type: functional, cell-based; conditions: in the assay text read “RT-PCR analysis” for “Western blot analysis”; summary of the method: as §4
HUVEC = assay: Inhibition of TNF-induced cell migration in HUVEC at 50 uM after 24 hrs by scratch wound healing assay; assay type: functional, cell-based; conditions: Homo sapiens
Summary of the method: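 HUVEC scratch assay: cells pretreated with graded concentrations, with or without TNF (10 ng/mL); uncovered area photographed at 24 h.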

## Cc1cccc(-c2nn(CC(=S)Nc3cccc(C#N)c3)cc2-c2ccnc3ccccc23)n1
[1]
  Activity: 3%
[2]
  Activity: 2%
[3]
  inhibition: Active
HCT-116 [4]
  Activity: Non-Toxic
HCT-116 [5]
  inhibition: Active
HCT-116 [6]
  inhibition: Active
HCT-116 [7]
  viability at 50 µM: 85.2%
HCT-116 [8]
  Activity: 3.2%
HCT-116 [9]
  Activity: 8.5%
HCT-116 [10]
  viability at 50 µM: 86.8%
HCT-116 [11]
  Activity: 4.4%
HCT-116 [12]
  Activity: Active
HCT-116 [13]
  Activity: Active
HCT-116 [14]
  Activity: Active
HCT-116 [15]
  Activity: Active
HCT-116 [16]
  Activity: Active
HCT-116 [17]
  Activity: Active
HCT-116 [18]
  Activity: Active
HCT-116 [19]
  Activity: Active
HCT-116 [20]
  Activity: Active
HCT-116 [21]
  Activity: Active
HUVEC
  inhibition: Active
